Viability data for 34 compounds are collected here from PubChem BioAssay AID821 (SRMLSC, 2007).

Structures are written as SMILES. Calls of active or inactive are those of the source.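 Rule for the calls: active = compounds whose fitted half-maximal concentration for reducing fibroblast viability is 100 µM or lower; inactive = the rest.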

This experiment can be described thus: inhibition of LL 47 lung fibroblast growth, concentration-response curve, selectivity screen for endothelial cell growth inhibitor project, cellular system, ATP luminescence readout (AID 821).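 Note: 100% = median of untreated cell-only wells and 0% = no luminescence.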 The settings on record: LL 47 lung fibroblast viability, ATP luminescence; at 20 µM (top of the series). The procedure, abridged:
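Test system: human lung fibroblasts, LL 47 line / Amount: 1,150 cells/well / Schedule: 72 h compound treatment at 37 °C after overnight attachment / Technique: CellTiter-Glo luminescence readout of viable cells / Measure: percent viability relative to untreated wells, EC50 via 4-parameter fit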
As to `COc1ccc(CNC(=O)c2cc3c(C)nc4ccccc4c3o2)c(OC)c1`, the viability (as a rule, a read-out of living cells in per cent, often relative to untreated cells) was 88.7% (inactive).
With `Cc1ccc(Cn2c(=S)[nH]c3ccc(N4CCOCC4)cc3c2=O)o1`, the viability was 85% (inactive).
In the case of `Cc1ccc(Cn2nc(C)c(NC(=O)c3cc(-c4ccc5c(c4)OCO5)on3)c2C)cc1` it was 106% (inactive).
In the case of `N#CCc1nc2c3c4c(sc3ncn2n1)CCCC4` it was 102% (inactive); in that of `Cc1nc2ccccc2c2oc(C(=O)NCc3ccc4c(c3)OCO4)cc12`, 102% (inactive); in that of `CN1C(=O)C(O)(CC(=O)c2cccc(-n3cccc3)c2)c2ccccc21` (centres undefined), 93.7% (inactive).
In the case of `CCCCCCn1c(C)nc2c(c1=O)c1nc3ccccc3nc1n2/N=C/c1ccco1` it was 111% (inactive); in that of `OCCN1CCN(c2nc(-c3ccccc3)c3cc(Cl)ccc3n2)CC1`, 85% (inactive); in that of `COc1cc(N=c2ssnc2Cl)c(OC)cc1Cl`, 88.6% (inactive).
Turning to `CCCN(CCO)Cc1cccc(Br)c1`, the viability is 97.9% (inactive).
Consider `COC(=O)c1cc(NC(=O)c2c(Cl)nc3sccn23)cc(C(=O)OC)c1`, for which the viability was 91.8% (inactive).
In the case of `O=S(=O)(Nc1cccnc1)c1ccc(C2CCCCC2)cc1` it was 100% (inactive); in that of `CCOC(=O)c1c(NC(=O)C2COc3ccccc3O2)sc(C(C)=O)c1C` (centres undefined), 104% (inactive); in that of `CCn1c(Cc2ccc(OC)cc2)nnc1SCC(=O)Nc1cccc(C(=O)OC)c1`, 96.9% (inactive).
For `CCOC(=O)N1CCc2c(sc(NC(=O)c3ccc(S(=O)(=O)N4CCCC4)cc3)c2C#N)C1`, the viability was 81.6% (inactive).
Turning to `CCOC(=O)c1sc(NC(=O)CSc2nnnn2-c2ccc(C)cc2C)nc1C`, the viability was 81.2% (inactive).
In the case of `CCCn1c(Nc2nc3ccccc3n2C)nc2ccccc21` it was 102% (inactive); in that of `CCCC1(CCC)NC(=O)N(CC(=O)Nc2ccccc2OC)C1=O`, 92.2% (inactive).
In the case of `CCc1ccc(NC(=O)CCc2nc3cccnc3n2Cc2ccc(OC)cc2)cc1` it was 90.2% (inactive).
In the case of `CCC(C)[C@@H](NC(=O)OC(C)(C)C)c1nnc(S(=O)(=O)Cc2cccc(C)c2)o1` (some centres undefined) it was 91.4% (inactive); in that of `CCCC(=O)Nc1cccc(-c2nc3cc(C)c(C)cc3o2)c1`, 104% (inactive).
Turning to `CC(=O)Oc1ccc(N(C(C)=O)S(=O)(=O)c2cccs2)c2ccccc12`, the viability was 95.7% (inactive).
In the case of `Cc1ccccc1NC(=O)CSC(N)=O` it was 110% (inactive).
In the case of `CCC(C)NC(=O)c1c(N)n(/N=C/c2ccccn2)c2nc3ccccc3nc12` (centres undefined) it was 116% (inactive).
In the case of `Cc1sc2nc(SCC(=O)c3cccs3)n(Cc3ccco3)c(=O)c2c1C` it was 87% (inactive); in that of `CC1(C)Cc2c(C#N)c(SCC(=O)c3ccccc3)nc(N3CCOCC3)c2CO1`, 90.1% (inactive); in that of `Cc1oc(-c2ccccc2F)nc1CN1CCC(C(=O)NCCC2=CCCCC2)CC1`, 83.4% (inactive).
For `O=C(NCCC1=CCCCC1)C1CCN(Cc2cnn(-c3ccccc3)c2-n2cccc2)CC1`, the viability was 92.5% (inactive).
On to `CN1CCN(C(=O)c2ccc(COc3ccc(Cl)cc3Cl)cc2)CC1`, for which the viability is 103% (inactive).
As to `CCOC(=O)c1c(C)[nH]c(C(=O)OC/C(O)=C(\C#N)c2nc3ccccc3[nH]2)c1C`, the viability is 113% (inactive).
In the case of `Cc1cc(NC(=O)CSc2nc(C(C)C)nc3sc4c(c23)CCCC4)no1` it was 93.6% (inactive); in that of `COc1cc2c(N3CCOCC3)cc(O)c(CC(=O)Nc3ccccc3)c2cc1OC`, 95.9% (inactive); in that of `COc1ccc2[nH]cc(C(=O)CN3CCN(C(=O)c4ccco4)CC3)c2c1`, 108% (inactive).
In the case of `Cc1ccc(C(=O)Nc2ncc(Cc3ccc(F)cc3)s2)o1` it was 117% (inactive).
